Measured values from ChEMBL document CHEMBL1157746, “Function-oriented synthesis of simplified caprazamycins: discovery of oxazolidine-containing uridine derivatives as antibacterial agents against drug-resistant bacteria” (J Med Chem, 2010).
In brackets after ≈: the same amount, converted by molar mass.

Assays:
[1] = target: T1, Phospho-N-acetylmuramoyl-pentapeptide-transferase (Bacillus subtilis (strain 168), UniProt Q03521); experiment: Inhibition of Bacillus subtilis MraY after 30 mins using UDP-MurNAc-pentapeptide as substrate
T1 sequence (Q03521 whole entry): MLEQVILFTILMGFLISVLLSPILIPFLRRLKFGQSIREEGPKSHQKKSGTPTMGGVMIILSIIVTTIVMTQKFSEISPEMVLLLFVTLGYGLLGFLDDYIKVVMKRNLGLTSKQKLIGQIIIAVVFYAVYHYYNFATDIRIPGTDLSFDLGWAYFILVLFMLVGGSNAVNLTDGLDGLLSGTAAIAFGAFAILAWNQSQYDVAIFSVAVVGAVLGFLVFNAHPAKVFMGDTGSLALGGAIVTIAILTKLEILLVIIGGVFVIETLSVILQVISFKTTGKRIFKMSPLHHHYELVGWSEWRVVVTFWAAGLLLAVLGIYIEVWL

[2] = tested on: Staphylococcus aureus; experiment: Antibacterial activity against methicillin-sensitive Staphylococcus aureus ATCC 29213 after 20 hrs by two fold microdilution broth method; type: functional; conditions: ATCC 29213, 20 h
Procedure, shortened: (§1)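 NCCLS-recommended broth microdilution in cation-adjusted Mueller-Hinton broth; serial 2-fold compound dilutions; each well inoculated with 5×10⁴ CFU in 0.1 mL; incubated 35 °C for 20 h, then MIC (μg/mL) scored.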

[3] = tested on: Staphylococcus aureus; experiment: Antibacterial activity against methicillin-resistant Staphylococcus aureus SR-3637 clinical isolate after 20 hrs by two fold microdilution broth method; type: functional; conditions: SR3637, 20 h
Procedure, shortened: (§2)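 NCCLS broth microdilution in cation-adjusted Mueller-Hinton broth. Serial 2-fold compound dilutions, inoculum 5×10⁴ CFU per well in 0.1 mL. Plates incubated at 35 °C for 20 h, then MIC (μg/mL) scored. Strains are clinical isolates from Japanese hospitals: MRSA SR3637, VanA E. faecalis SR7914, VanA E. faecium SR7917.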

[4] = tested on: Enterococcus faecalis; experiment: Antibacterial activity against Enterococcus faecalis ATCC 29212 after 20 hrs by two fold microdilution broth method; type: functional; conditions: ATCC 29212, 20 h; procedure, shortened: as §1
[5] = tested on: Enterococcus faecalis; experiment: Antibacterial activity against vancomycin-resistant Enterococcus faecalis SR-7914 clinical isolate after 20 hrs by two fold microdilution broth method; type: functional; conditions: SR7914, 20 h; procedure, shortened: as §2
[6] = tested on: Enterococcus faecium; experiment: Antibacterial activity against Enterococcus faecium ATCC 19434 after 20 hrs by two fold microdilution broth method; type: functional; conditions: ATCC 19434, 20 h; procedure, shortened: as §1
[7] = tested on: Enterococcus faecium; experiment: Antibacterial activity against vancomycin-resistant Enterococcus faecium SR-7917 clinical isolate after 20 hrs by two fold microdilution broth method; type: functional; conditions: SR7917, 20 h; procedure, shortened: as §2

Compound	IC50 [1] [µM]	MIC [2] [µg/mL]	MIC [3] [µg/mL]	MIC [4] [µg/mL]	MIC [5] [µg/mL]	MIC [6] [µg/mL]	MIC [7] [µg/mL]
CCCCCCCCCCCCCCCC(=O)N1[C@H](C(=O)OC)[C@@H]([C@H]2O[C@@H](n3ccc(=O)[nH]c3=O)[C@H](O)[C@@H]2O)O[C@@H]1CCN.Cl	920	8	8	8	16	4	8
CCCCCCCCCCCCCCCC(=O)N1[C@H](C(=O)OC)[C@@H]([C@H]2O[C@@H](n3ccc(=O)[nH]c3=O)[C@H](O)[C@@H]2O)O[C@@H]1CCCN.Cl	1200	8	8	8	16	8	4
CCCCCCCCCCCCCCCC(=O)N1[C@H](C(=O)OC(C)(C)C)[C@@H]([C@H]2O[C@@H](n3ccc(=O)[nH]c3=O)[C@H](O)[C@@H]2O)O[C@@H]1CN	–	8 (≈ 12.3 µM)	16 (≈ 24.5 µM)	4 (≈ 6.13 µM)	2 (≈ 3.06 µM)	4 (≈ 6.13 µM)	4 (≈ 6.13 µM)
CCCCCCCCCCCCCCCC(=O)N1[C@H](C(=O)OC(C)(C)C)[C@@H]([C@H]2O[C@@H](n3ccc(=O)[nH]c3=O)[C@H](O)[C@@H]2O)O[C@@H]1CCN	–	8 (≈ 12 µM)	16 (≈ 24 µM)	2 (≈ 3 µM)	2 (≈ 3 µM)	2 (≈ 3 µM)	8 (≈ 12 µM)
CCCCCCCCCCCCCCCCNC(=O)[C@@H]1[C@@H]([C@H]2O[C@@H](n3ccc(=O)[nH]c3=O)[C@H](O)[C@@H]2O)O[C@H](CN)N1C(C)=O.Cl	–	16	32	32	16	16	16
CCCCCCCCCCCCCCCCNC(=O)[C@@H]1[C@@H]([C@H]2O[C@@H](n3ccc(=O)[nH]c3=O)[C@H](O)[C@@H]2O)O[C@H](CCN)N1C(C)=O.Cl	–	16	16	16	16	16	16
CCCCCCCCCCCCCCCCNC(=O)[C@@H]1[C@@H]([C@H]2O[C@@H](n3ccc(=O)[nH]c3=O)[C@H](O)[C@@H]2O)O[C@H](CCCN)N1C(C)=O.Cl	–	16	32	16	16	16	16
CCCCCCCCCCCCCCCC(=O)N1[C@H](C(=O)OC)[C@@H]([C@H]2O[C@@H](n3ccc(=O)[nH]c3=O)[C@H](O)[C@@H]2O)O[C@@H]1CCN=[N+]=[N-]	–	> 64	> 64	16 (≈ 24.6 µM)	> 64	64 (≈ 98.3 µM)	64 (≈ 98.3 µM)
CCCCCCCCCCCCCCCC(=O)N1[C@H](C(=O)OC)[C@@H]([C@H]2O[C@@H](n3ccc(=O)[nH]c3=O)[C@H](O)[C@@H]2O)O[C@@H]1CCCN=[N+]=[N-]	–	> 64	> 64	32 (≈ 48.1 µM)	> 64	> 64	64 (≈ 96.3 µM)
CCCCCCCCCCCCCCCC(=O)O[C@H]1CN[C@@H]([C@H](O[C@@H]2O[C@H](CN)[C@@H](O)[C@H]2O)[C@H]2O[C@@H](n3ccc(=O)[nH]c3=O)[C@H](O)[C@@H]2O)C(=O)N(C)[C@@H]1C(=O)O [DESMETHYLPALMITOYLCAPRAZOL]	–	0.5 (≈ 0.625 µM)	0.5 (≈ 0.625 µM)	0.5 (≈ 0.625 µM)	2 (≈ 2.5 µM)	1 (≈ 1.25 µM)	1 (≈ 1.25 µM)
CN[C@H](CC(C)C)C(=O)N[C@H]1C(=O)N[C@@H](CC(N)=O)C(=O)N[C@H]2C(=O)N[C@H]3C(=O)N[C@H](C(=O)N[C@H](C(=O)O)c4cc(O)cc(O)c4-c4cc3ccc4O)[C@H](O)c3ccc(c(Cl)c3)Oc3cc2cc(c3O[C@@H]2O[C@H](CO)[C@@H](O)[C@H](O)[C@H]2O[C@H]2C[C@](C)(N)[C@H](O)[C@H](C)O2)Oc2ccc(cc2Cl)[C@H]1O [VANCOMYCIN]	–	–	–	1 (≈ 0.69 µM)	> 64	> 64	> 64
